Screening data from PubChem BioAssay.
LMPTP block: blocks human LMPTP phosphatase. recombinant LMPTP-A, OMFP fluorogenic substrate, fluorescence intensity. 360,000 tested, 0.22% active. inhibition, % at 20 µM. AID 651560. P24666;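 active means compounds that cut the enzyme signal by at least half of the control window in the single-dose screen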
Target sequence (P24666 whole entry, looked up): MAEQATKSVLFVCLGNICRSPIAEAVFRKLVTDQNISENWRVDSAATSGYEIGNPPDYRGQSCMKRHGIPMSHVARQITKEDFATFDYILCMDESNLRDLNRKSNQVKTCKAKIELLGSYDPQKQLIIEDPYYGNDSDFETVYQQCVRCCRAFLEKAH
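Test system – LMPTP-A enzyme · Amount – LMPTP-A at 0.625 nM final in the reaction · Buffer or medium – Bis-Tris pH 6.0, DTT, detergent · Reagent – OMFP 400 µM · Doses – single 20 µM dose · Schedule – reaction 50 min, room temperature, dark · Detection – fluorescence intensity of OMFP turnover product · Evaluation – percent inhibition versus substrate-only and uninhibited controls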
STEP block: STEP (human) phosphatase inhibition; 360,000 tested, 0.25% active; recombinant STEP, OMFP fluorogenic substrate, fluorescence; inhibition, % at 20 µM; AID 588621;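 active means inhibition at 20 µM, scaled per plate between control wells, above about 37%, limit read from the data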
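Test system: STEP tyrosine phosphatase / Reagent: OMFP at 25 µM / Doses: 20 µM, 1% DMSO / Read-out: percent inhibition scaled to no-enzyme and uninhibited-enzyme controls, plate-pattern corrected / Detection: FITC-channel fluorescence of OMFP product / Medium: Bis-Tris buffer pH 6.0, 2.5 mM DTT, 0.005% Tween 20 / Schedule: 20 min at room temperature, dark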
Scp1 inh: blocks human Scp-1 phosphatase activity; Q9GZU7; Recombinant Scp1, phosphopeptide, malachite green phosphate absorbance; inhibition, % at 20 µM; 340,000 tested, 0.88% active; AID 493091;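 active means inhibition above about 50% at 20 µM, limit read from the data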
Target sequence (Q9GZU7 76-261 limits assumed): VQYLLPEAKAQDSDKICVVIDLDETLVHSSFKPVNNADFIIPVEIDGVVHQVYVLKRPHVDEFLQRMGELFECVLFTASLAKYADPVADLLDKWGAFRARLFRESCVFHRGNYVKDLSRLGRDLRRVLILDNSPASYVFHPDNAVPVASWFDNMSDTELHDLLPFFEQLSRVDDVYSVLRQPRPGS
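Test system: SCP-1 catalytic domain; Buffer or medium: Acidic Tris acetate buffer with magnesium and detergent; Also added: Phosphorylated 17-residue peptide substrate; Compound: single 20 µM dose, 1% DMSO; Schedule: enzyme reaction 45 min at room temperature, colour 5 min, stabilisation 30 min; Signal: Phosphate-binding colour reagent, absorbance read at 630 nm.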
SUMO1-SIM PPI: alters human SUMO1 binding to SIM partners. P63165. SUMO1 binding to a labelled peptide, TR-FRET, 1 h. inhibition, % at 20 µM. 360,000 tested, 0.33% active. AID 602429; in the data active means inhibition above about 37%
Target sequence (P63165 whole entry, looked up): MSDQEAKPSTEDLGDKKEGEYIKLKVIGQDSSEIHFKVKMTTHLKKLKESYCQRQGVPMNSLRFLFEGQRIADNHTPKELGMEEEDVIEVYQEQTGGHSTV
DNMT1 block: inhibitors of human DNMT1. inhibition (reported as % activation of signal), % at 10 µM. P26358. DNMT1 molecular beacon, Hinp1I cleavage, fluorescence. 360,000 tested, 0.83% active. AID 588458; in the data active means inhibition above about 50%
NadD block: blocks S. aureus nicotinate mononucleotide adenylyltransferase | purified NadD enzyme, colorimetric absorbance read-out | inhibition, % at 20 µM | 360,000 tested, 0.78% active; in the data active means inhibition above about 26%
Scp-1 conf: Scp-1 (human) inhibition, single-dose confirmed; shares compounds with Scp1 inh; recombinant SCP-1 catalytic domain, phosphate release, malachite green absorbance; inhibition, % at 20 µM; 2,500 tested, 61% active; AID 540281
MG interference: interferes with malachite green readout, flagging false Scp-1 hits | apparent inhibition (interference), % at 20 µM | AID 540313 | Colorimetric interference counterscreen, malachite green absorbance 630 nm | shares compounds with Scp1 inh | 2,500 tested, under 10 active;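 further: compounds added after enzyme reaction finished so only phosphate colour detection is probed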
Scp1 DSF: binds human Scp-1, shifting its melting temperature; Recombinant SCP1, Sypro Orange thermal shift Tm; thermal shift relative to vanadate control, % at 40 µM; 1,500 tested, 25% active; shares compounds with Scp1 inh;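 active means substances whose mean melting-temperature shift, as a percentage of the reference inhibitor's shift, reaches about 5.3%, limit read from the data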
Numbers stand for hits. A selection: hits, their analogues and other compounds. The true share with any hit is near 2.4%.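 How the source made its calls, unless noted: active means inhibition of at least 30% at 20 µM; inactive means the rest.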

CCC(=O)c1ccc(OCC(=O)NC2(C#N)CCCCC2)cc1 was read as LMPTP block inactive, STEP block inactive, Scp1 inh inactive, SUMO1-SIM PPI inactive, DNMT1 block inactive and NadD block inactive.
Cc1ccc(C(=O)O)cc1-c1ccc(/C=C2\SC(=O)N(CC(=O)Nc3ccccc3)C2=O)o1 was read as LMPTP block inactive, STEP block inactive, Scp1 inh 72.7, SUMO1-SIM PPI inactive, DNMT1 block 67.2, NadD block 33.8, Scp-1 conf 83.6, MG interference inactive and Scp1 DSF 10.2.
Cc1ccc(N2CC(C(=O)Nc3nnc(SCCC4OCCO4)s3)CC2=O)cc1 (stereo not given) was read as LMPTP block inactive, STEP block inactive, Scp1 inh inactive, SUMO1-SIM PPI inactive, DNMT1 block inactive, NadD block inactive, Scp-1 conf inactive and MG interference inactive.
For CCOC(=O)c1c(NC(=O)C2CCCO2)sc(C)c1C (stereo not given) the results were LMPTP block inactive, STEP block inactive, Scp1 inh inactive, SUMO1-SIM PPI inactive, DNMT1 block inactive and NadD block inactive.
C[C@H](CO)N1C[C@H](C)[C@@H](CN(C)Cc2ccncc2)Oc2c(NS(=O)(=O)c3ccc(F)cc3)cccc2C1=O was read as LMPTP block inactive, STEP block inactive, Scp1 inh 59.1, SUMO1-SIM PPI inactive, DNMT1 block inactive, NadD block inactive, Scp-1 conf inactive and MG interference inactive.
COC(=O)CCN1CCC2CC1c1cc(Cl)ccc12 (stereo not given) was read as LMPTP block inactive, STEP block inactive, Scp1 inh inactive, SUMO1-SIM PPI inactive, DNMT1 block inactive and NadD block inactive.
Screening COc1ccc(C(=O)OCC(=O)NCc2ccc3c(c2)OCO3)cc1S(=O)(=O)N1CCOCC1 returned LMPTP block inactive, STEP block inactive, Scp1 inh inactive, SUMO1-SIM PPI inactive, DNMT1 block inactive and NadD block inactive.
Screening Cc1ccc(C)c(NC(=O)C2CCCN2S(=O)(=O)c2ccc3c(c2)n(C)c(=O)c(=O)n3C)c1 (stereo not given) returned LMPTP block inactive, STEP block inactive, Scp1 inh inactive, SUMO1-SIM PPI inactive, DNMT1 block inactive, NadD block inactive, Scp-1 conf inactive and MG interference inactive.
`CC(=O)c1cccc(OC(=O)c2ccc3c(=O)n4c(nc3c2)CCC4)c1` gave LMPTP block inactive, STEP block inactive, Scp1 inh 67.6, SUMO1-SIM PPI inactive, DNMT1 block inactive, NadD block inactive, Scp-1 conf inactive and MG interference inactive.
c1ccc(SC23CCCCN(CCC2)[C@]32CO2)cc1 (stereo not given in full) was read as LMPTP block inactive, SUMO1-SIM PPI inactive and NadD block inactive.
`Brc1ccc(-c2nn3c(-c4ccccn4)nnc3s2)o1` gave LMPTP block inactive, STEP block inactive, Scp1 inh 72, SUMO1-SIM PPI inactive, DNMT1 block inactive, NadD block inactive, Scp-1 conf 50, MG interference inactive and Scp1 DSF inactive.
`CC[N+](C)(CC)CCC(c1ccccc1)C1CCCCC1` (stereo not given) gave LMPTP block inactive, STEP block inactive, Scp1 inh 96.4, SUMO1-SIM PPI inactive, DNMT1 block inactive, NadD block inactive, Scp-1 conf 96.5, MG interference inactive and Scp1 DSF inactive.
Screening O=C(O)CC(Sc1n[nH]c(=S)s1)C(=O)O (stereo not given) returned LMPTP block inactive, STEP block inactive, Scp1 inh 79.2, SUMO1-SIM PPI inactive, DNMT1 block inactive, NadD block inactive, Scp-1 conf 35.6, MG interference inactive and Scp1 DSF inactive.
Screening COc1ccc(C2Nc3ccccc3NC3=C2C(=O)CC(C)(C)C3)cc1O (stereo not given) returned LMPTP block inactive, STEP block inactive, Scp1 inh 56, SUMO1-SIM PPI inactive, DNMT1 block inactive, NadD block inactive, Scp-1 conf inactive and MG interference inactive.
For Nc1ccc2nc(-c3ccc(Cl)cc3)[nH]c2c1 the results were LMPTP block inactive, STEP block inactive, Scp1 inh inactive, SUMO1-SIM PPI inactive, DNMT1 block inactive and NadD block inactive.
`Cc1c(OC(C)C(=O)NCc2ccncc2)ccc2c3c(c(=O)oc12)CCCC3` (stereo not given) gave LMPTP block inactive, STEP block inactive, Scp1 inh inactive, SUMO1-SIM PPI inactive, DNMT1 block inactive and NadD block inactive.
Screening CC(C)c1ccccc1NC(=O)COC(=O)CCN1C(=O)/C(=C\C=C\c2ccccc2)SC1=S returned LMPTP block inactive, STEP block inactive, Scp1 inh inactive, SUMO1-SIM PPI inactive, DNMT1 block inactive and NadD block inactive.
Screening CC(=O)Nc1ccc(N=Cc2nc(-c3ccc(C)cc3)oc2O)cc1 returned LMPTP block inactive, STEP block inactive, Scp1 inh 76.0, SUMO1-SIM PPI inactive, DNMT1 block inactive, NadD block inactive, Scp-1 conf inactive and MG interference inactive.
`CCOC(=O)c1ccc(N2C(=O)c3n[nH]c(C)c3C2c2ccc(OC)c(OC)c2)cc1` (stereo not given) gave LMPTP block inactive, STEP block inactive, Scp1 inh 57.5, SUMO1-SIM PPI inactive, DNMT1 block inactive, NadD block inactive, Scp-1 conf inactive and MG interference inactive.
For CCC(Oc1ccccc1)C(=O)Nc1nc2c(s1)C(=O)CC(C)(C)C2 (stereo not given) the results were LMPTP block inactive, STEP block inactive, Scp1 inh inactive, SUMO1-SIM PPI inactive, DNMT1 block inactive, NadD block inactive, Scp-1 conf inactive and MG interference inactive.
`OC[C@@H](O)[C@H](O)C(/C=N/Nc1ccccc1)=N\Nc1ccccc1` gave LMPTP block inactive, STEP block inactive, Scp1 inh inactive, SUMO1-SIM PPI inactive, DNMT1 block inactive and NadD block inactive.
Screening COc1ccc2[nH]c(=O)c(-c3noc(-c4ccccc4)n3)cc2c1 returned LMPTP block inactive, STEP block inactive, Scp1 inh 82.0, SUMO1-SIM PPI 65.1, DNMT1 block inactive, NadD block inactive, Scp-1 conf 60.1, MG interference inactive and Scp1 DSF inactive.
`COc1cccc(/C=C2\SC(=O)N(CC(=O)NC3C=CS(=O)(=O)C3)C2=O)c1` (stereo not given) gave LMPTP block inactive, STEP block inactive, Scp1 inh inactive, SUMO1-SIM PPI inactive, DNMT1 block inactive and NadD block inactive.
